# Screening results as filed in PubChem BioAssay.
# Only some compounds are listed: those with a hit (about 1.7% of all), similar ones and a draw of the others.
# CSC inhib = cancer stem cell viability inhibitors, primary screen, luminescence; cancer stem cell-like cells viability; inhibition, % at 7.5 µM; 300,000 compounds, 1.1% hits; in the data active = inhibition above about 75%; inconclusive = no clear call, values can overlap the other calls; tested in HMLE shEcad cells
# SKKanGAS inh = S. pyogenes SKKanGAS growth inhibitors in kanamycin, primary screen, streptokinase expression inhibitor project, SKKanGAS strain, BacTiter-Glo luminescence. inhibition, % at 7.5 µM. 6 h. 300,000 compounds, 1.3% hits. AID 1662, 2009;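 active = mean replicate score, as percent of positive control median, at least 50; inconclusive = mean below 50 but one replicate at or above 50; inactive = mean and every replicate below 50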;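 also: strain carries kanamycin resistance gene driven by streptokinase promoter and grows in 40 µg/ml kanamycin; loss of luminescence reflects streptokinase promoter inhibition or plain growth inhibition; 0% = median of DMSO wells and 100% = positive control at its reference dose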
# Rtt109 Vps75 = inhibitors of C. albicans Rtt109/Vps75 HAT, primary screen, biochemical, ThioGlo CoA-SH fluorescence, plate reader; purified Rtt109/Vps75, 4 h; Histone acetyltransferase RTT109 (Candida albicans (strain SC5314 / ATCC MYA-2876)), …; inhibition, % at 34.9 µM; AID 540336, 2011; 330,000 compounds, 0.16% hits;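 active = inhibition of at least 50% in every replicate; inconclusive = best replicate reaches 50% inhibition but some replicates fall short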
# Target sequence (Q5AAJ8 whole entry, looked up): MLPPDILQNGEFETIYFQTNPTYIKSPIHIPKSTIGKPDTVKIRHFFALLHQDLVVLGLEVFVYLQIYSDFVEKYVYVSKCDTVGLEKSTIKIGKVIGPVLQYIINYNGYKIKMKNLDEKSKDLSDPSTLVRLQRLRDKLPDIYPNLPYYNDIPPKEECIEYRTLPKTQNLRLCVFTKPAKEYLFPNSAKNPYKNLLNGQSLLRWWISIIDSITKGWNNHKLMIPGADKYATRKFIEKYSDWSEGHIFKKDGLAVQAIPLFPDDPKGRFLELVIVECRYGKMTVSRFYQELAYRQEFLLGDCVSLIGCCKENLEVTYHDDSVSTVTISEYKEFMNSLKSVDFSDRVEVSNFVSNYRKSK
# PglD inh = C. jejuni PglD acetyltransferase inhibitors, primary screen, biochemical, DTNB colorimetric, single point | purified PglD enzyme, DTNB colorimetric CoA detection | inhibition, % at 12.5 µM | 360,000 compounds, 0.098% hits | AID 602405, 2012; in the data active = inhibition above about 16%, passing the limit was not always enough; inconclusive = no clear call, values can overlap the other calls
# PfHsp90 set2 = growth inhibition of PfHsp90-expressing yeast, primary screen, antimalarial PfHsp90 inhibitor project, S. cerevisiae, BacTiter-Glo luminescence, single point, set 2. BacTiter-Glo ATP, 48 h; yeast lacking PDR1 and PDR3 efflux regulators. inhibition, % at 9.4 µM. 310,000 compounds, 0.32% hits;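 active = every replicate shows inhibition above about 80%, whatever the replicate mean, limit read from the data; inconclusive = mean inhibition reaches the set limit but some replicate falls short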;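 also: 0% = DMSO neutral controls and 100% = 20 µM radicicol positive controls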
# FN deposition inh = inhibitors of fibronectin matrix deposition, primary screen, AH1F cells, Alexa488-fibronectin fluorescence, plate reader | AH1F fibroblasts, overnight | inhibition, % at 12.6 µM | 350,000 compounds, 0.086% hits;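 active = mean inhibition across replicates of 30% or more, regardless of how many single replicates reach that level; inconclusive = mean under 30% yet at least half of replicates reach 30%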;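 also: positive control wells lacked labelled fibronectin entirely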
#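 Material: AH1F fibroblast monolayer depositing Alexa488-labelled fibronectin into matrix | Input: 10000 AH1F cells/well | Medium: DMEM plus 2% serum, read in PBS | Reagent: Alexa488-fibronectin, 24 nM final in well | Compound dosing: One dose per compound, pinned | Schedule: 1 h adhesion, overnight exposure | Measured by: Fluorescence at 485 nm excitation, 525 nm emission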
# * marks the source's active call; other numbers are inactive results; ? = inconclusive; · = no result given; ! = not active in a repeat.
SMILES,CSC inhib,SKKanGAS inh,Rtt109 Vps75,PglD inh,PfHsp90 set2,FN deposition inh
O=C(Nc1cccc(Cl)c1)Nc1sccc1-c1nc2ccccc2s1,76*,27,-6,-5,2,-9
CCC(=O)N(C)C[C@H]1Oc2cc(-c3ccc(OC)cc3)ccc2S(=O)(=O)N([C@@H](C)CO)C[C@H]1C,·,·,·,6,·,0
CCOC(=O)C1=C(C)NC2=C(C(=O)c3ccccc32)C1c1ccc([N+](=O)[O-])o1 (stereo not drawn),4,57*,4,6,-26,4
COc1ccc(C(=O)/C=C/c2ccc(OCc3ccccc3)cc2)cc1CSCC(=O)O,79*,36,-8,-2,-89,-39
O=C(NNC1=C(C(=O)C(F)(F)F)CCC1)c1ccc(Br)cc1,107*,106*,6,3,130*,·
COc1cccc(-c2sc3ccc(OC)cc3c2C#CCC(C)O)c1 (stereo not drawn),113*,·,-1,1,-23,4
Cc1noc(C)c1NC(=O)Nc1ccc2c(c1)C(=O)N([C@H](C)CO)C[C@H](C)[C@H](CN(C)Cc1ccccc1)OCCCC[C@H](C)O2,·,·,·,5,·,3
COc1ccccc1C(=O)NNC(=S)NC(=O)c1sc2ccccc2c1Cl,·,94*,4,·,-18,8
O=C(NNc1nc2c(F)cccc2s1)C1=COCCO1,-1,1,0,-1,2,7
C=C[C@@H]1c2c(F)cccc2N(S(=O)(=O)c2ccc(C)cc2)[C@H](c2ccc(OC(C)=O)cc2)C1(C#N)C#N,112*,·,2,-6,-18,-1
Cc1nc(-c2ccccc2)sc1C(=O)/C=C/c1ccc(Cl)cc1,94*,-10,-1,-1,-7,·
O/N=C/c1ccnc(SCc2ccccc2)n1,16,-2,2,·,-33,-11
O=C(OCC(=O)C12CC3CC(CC(C3)C1)C2)c1ccc(O)cc1O,-12,12,0,-1,101*,7
CCC/C(C)=N/NC(=O)c1ccccc1O,-14,-2,-2,·,20,·
O=C(Cc1csc(NC(=O)Nc2cccc(Cl)c2)n1)NCc1ccccn1,·,86*,8,3,·,1
O=C(C[C@H]1CC[C@@H](NC(=O)C2CCC2)[C@@H](CO)O1)NC1CCC1,·,·,·,1,·,·
COC(=O)c1ccc(/C=C/c2ccc3cccc(OC(C)=O)c3n2)cc1,28,53*,-16,·,-34,-4
CCCNC(=O)N1[C@H](CO)[C@@H](c2ccccc2)C12CN(CCC(F)(F)F)C2,·,·,·,·,·,1
CCCC#Cc1ccc2c(c1)O[C@H](CN(C)CC1CCOCC1)[C@@H](C)CN([C@H](C)CO)S2(=O)=O,·,·,·,3,·,·
COc1ccccc1/C=C1\SC(=S)N(CC(=O)Nc2nnc(C)s2)C1=O,96*,14,·,·,·,-2
O=C(C[C@@H]1CC[C@@H]2[C@H](COC[C@H](O)CN2C(=O)Nc2ccc(F)cc2)O1)NCCc1ccccc1,·,·,·,-8,·,-3
CCOc1cc(/C=C\[N+](=O)[O-])ccc1OCC(=O)Nc1ccccc1C,76*,58*,18,-108,110*,·
COc1ccccc1-c1oc2ccccc2c1C#CC1(N)CCCCC1,130*,·,2,2,1,4
C=CC(=O)N1C/C(=C/c2ccccc2)C(=O)/C(=C\c2ccccc2)C1,·,·,-2,·,-18,40*
Cc1noc(C)c1S(=O)(=O)Nc1ccc2c(c1)C(=O)N([C@@H](C)CO)C[C@@H](C)[C@H](CN(C)C(=O)c1ccccc1)OCCCC[C@@H](C)O2,·,·,·,12,·,-6
SMILES,CSC inhib,SKKanGAS inh,Rtt109 Vps75,PglD inh,PfHsp90 set2,FN deposition inh
Cc1cccc(-c2nc(Nc3cccc(O)c3)c3ccccc3n2)c1,81*,17,9,2,-44,-18
O=C(Nc1ccccc1Br)C(=O)N1CCCC1,·,0,-6,-7,3,·
C[C@H](CO)N1C[C@H](C)[C@H](CN(C)C(=O)Nc2ccccc2)OCCCC[C@H](C)Oc2ccc(NC(=O)Nc3cccc4ccccc34)cc2C1=O,·,·,·,13,·,-21
CCc1ccc(/C=C2/SC(=S)N(CC(=O)Nc3nc4ccccc4s3)C2=O)cc1,18,79*,-4,4,-3,·
Cc1ccc(CN2CCSc3ccc(C(=O)NCCCN4CCOCC4)cc32)cc1,24,1,-62,3,-6,12
C[C@H]1CCCCO[C@@H](CN(C)C(=O)C2CCCCC2)[C@@H](C)CN([C@@H](C)CO)C(=O)c2cc(NS(=O)(=O)c3cn(C)cn3)ccc2O1,·,·,·,-4,·,·
CC1=NN(c2nc(-c3ccccc3)cs2)C(=O)C1,·,66*,3,2,-27,17
C[C@H]1CN([C@@H](C)CO)C(=O)c2cc(C#Cc3ccc(F)cc3)cnc2O[C@H]1CN(C)Cc1ccccn1,·,·,·,2,·,·
CCOc1cccc(CNCCO)c1OCc1ccc(Cl)cc1Cl,·,-4,4,·,4,1
C[C@@H]1CN([C@H](C)CO)S(=O)(=O)c2ccc(C3=CCCC3)cc2O[C@@H]1CN(C)C(=O)C1CCOCC1,·,·,·,-2,·,-10
CN1CCN(CCCN2c3ccccc3Sc3ccc(Cl)cc32)CC1,94*!,6,53*!,-6,-2,-6
Cc1nc2ccccn2c1C(=O)/C=C/c1cccc([N+](=O)[O-])c1,88*,7,0,·,-55,-2
O=C(NNC(=S)NC(=O)c1ccccc1)c1ccc([N+](=O)[O-])cc1,19,67*,-2,-6,-10,-3
CC[C@H](C)/C=C/C1=CC2=C(Cl)C(=O)[C@@]3(C)OC(=O)C(C(=O)[C@H](C)[C@@H](C)O)=C3C2=CO1,-10,4,0,-5,104*,·
CCN1CCN(C(c2ccccc2)c2nnnn2Cc2ccccc2)CC1 (stereo not drawn),·,-9,4,3,26,33*
CNC(=O)c1[nH]cnc1C(=O)N[C@@H](Cc1ccccc1)C(=O)OC(C)(C)C,·,3,5,5,-5,-1
CC(=O)NC(c1ccco1)c1cc(Cl)c2cccnc2c1O (stereo not drawn),·,·,·,2,·,11
CCCN1C(=O)/C(=C/c2nc3ccccc3c(=O)[nH]2)c2ccccc21,7,-7,4,·,6,·
O=C(O)c1cccc(-c2ccc(/C=C3/SC(=Nc4ccccc4)N(Cc4cccnc4)C3=O)o2)c1,10,53*,0,-6,-16,3
O/N=C/c1cn(-c2ccccc2)nc1-c1cccnc1,-3,-1,11,3,-20,4
CCCN(CC1CC1)c1nc(N)c(C#N)c(CC#N)c1C#N,6,0,4,-2,-14,·
